Test results: ChEMBL document CHEMBL1138290 (J Med Chem, 2007)

Key:
[1] = Cytotoxicity against human KB/HeLa cells after 48 hrs by XTT assay; assay type: functional, cell-based
Method in brief: (§1)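 XTT proliferation assay with 48 h incubation with test compound. Each experiment run at least in duplicate (n = 2). IC50 calculated by nonlinear regression of dose-response curves.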

RKO = experiment: Cytotoxicity against human RKO cells with ectopic-inducible expression of p27kip1 after 48 hrs by XTT assay; assay type: functional, cell-based; method in brief: as §1
[2] = Cell cycle arrest in KB/HeLa cells assessed as accumulation at G2/M phase after 24 hrs by flow cytometric analysis; assay type: functional, cell-based; details: Homo sapiens
Method in brief: (§2)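 Subconfluent KB/HeLa cells exposed to a range of compound concentrations for 24 h. Cell cycle phase distribution determined by flow cytometry. Experiments run at least in duplicate (n = 2).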

[3] = Cell cycle arrest in KB/HeLa cells assessed as accumulation at S phase at 3.16 nM after 24 hrs by flow cytometric analysis; assay type: functional, cell-based; details: Homo sapiens; method in brief: as §2
[4] = Cell cycle arrest in KB/HeLa cells assessed as accumulation at S phase at 0.3 nM after 24 hrs by flow cytometric analysis; assay type: functional, cell-based; details: Homo sapiens; method in brief: as §2
[5] = Cell cycle arrest in KB/HeLa cells assessed as accumulation at S phase at 1 nM after 24 hrs by flow cytometric analysis; assay type: functional, cell-based; details: Homo sapiens; method in brief: as §2
[6] = Cell cycle arrest in KB/HeLa cells assessed as accumulation at S phase at 10 nM after 24 hrs by flow cytometric analysis; assay type: functional, cell-based; details: Homo sapiens; method in brief: as §2
[7] = Cell cycle arrest in KB/HeLa cells assessed as accumulation at S phase at 31.6 nM after 24 hrs by flow cytometric analysis; assay type: functional, cell-based; details: Homo sapiens; method in brief: as §2
[8] = Cell cycle arrest in KB/HeLa cells assessed as accumulation at S phase at 100 nM after 24 hrs by flow cytometric analysis; assay type: functional, cell-based; details: Homo sapiens; method in brief: as §2
[9] = Cell cycle arrest in KB/HeLa cells assessed as accumulation at S phase at 316 nM after 24 hrs by flow cytometric analysis; assay type: functional, cell-based; details: Homo sapiens; method in brief: as §2
[10] = Cell cycle arrest in KB/HeLa cells assessed as accumulation at G2M phase at 0.3 nM after 24 hrs by flow cytometric analysis; assay type: functional, cell-based; details: Homo sapiens; method in brief: as §2
[11] = Cell cycle arrest in KB/HeLa cells assessed as accumulation at G2M phase at 1 nM after 24 hrs by flow cytometric analysis; assay type: functional, cell-based; details: Homo sapiens; method in brief: as §2
[12] = Cell cycle arrest in KB/HeLa cells assessed as accumulation at G2M phase at 10 nM after 24 hrs by flow cytometric analysis; assay type: functional, cell-based; details: Homo sapiens; method in brief: as §2
[13] = Cell cycle arrest in KB/HeLa cells assessed as accumulation at G2M phase at 31.6 nM after 24 hrs by flow cytometric analysis; assay type: functional, cell-based; details: Homo sapiens; method in brief: as §2
[14] = Cell cycle arrest in KB/HeLa cells assessed as accumulation at G2M phase at 100 nM after 24 hrs by flow cytometric analysis; assay type: functional, cell-based; details: Homo sapiens; method in brief: as §2
[15] = Cell cycle arrest in KB/HeLa cells assessed as accumulation at G2M phase at 316 nM after 24 hrs by flow cytometric analysis; assay type: functional, cell-based; details: Homo sapiens; method in brief: as §2
[16] = Cell cycle arrest in KB/HeLa cells assessed as accumulation at G1 phase at 0.3 nM after 24 hrs by flow cytometric analysis; assay type: functional, cell-based; details: Homo sapiens; method in brief: as §2
[17] = Cell cycle arrest in KB/HeLa cells assessed as accumulation at G1 phase at 1 nM after 24 hrs by flow cytometric analysis; assay type: functional, cell-based; details: Homo sapiens; method in brief: as §2
[18] = Cell cycle arrest in KB/HeLa cells assessed as accumulation at G1 phase at 3.16 nM after 24 hrs by flow cytometric analysis; assay type: functional, cell-based; details: Homo sapiens; method in brief: as §2
[19] = Cell cycle arrest in KB/HeLa cells assessed as accumulation at G1 phase at 10 nM after 24 hrs by flow cytometric analysis; assay type: functional, cell-based; details: Homo sapiens; method in brief: as §2
[20] = Cell cycle arrest in KB/HeLa cells assessed as accumulation at G1 phase at 31.6 nM after 24 hrs by flow cytometric analysis; assay type: functional, cell-based; details: Homo sapiens; method in brief: as §2
[21] = Cell cycle arrest in KB/HeLa cells assessed as accumulation at G1 phase at 100 nM after 24 hrs by flow cytometric analysis; assay type: functional, cell-based; details: Homo sapiens; method in brief: as §2
[22] = Cell cycle arrest in KB/HeLa cells assessed as accumulation at G1 phase at 316 nM after 24 hrs by flow cytometric analysis; assay type: functional, cell-based; details: Homo sapiens; method in brief: as §2
K562 = experiment: Antiproliferative activity against human K562 cells after 48 hrs; assay type: functional, cell-based; details: K562, 48 h
Method in brief: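 Growth of K562 cells measured by counting cells with a hemocytometer after 48 h (2 days) of drug treatment. IC50 is the mean of at least three independent determinations.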

Tubulin = Tubulin (Sus scrofa, UniProt P02554+P02550); experiment: Inhibition of porcine brain tubulin polymerization
[23] = Antiproliferative activity against rat multidrug-resistant L12 cells after 48 hrs by XTT assay; assay type: functional, cell-based; details: L1.2, 48 h; method in brief: as §1
L1210 = experiment: Antiproliferative activity against mouse vincristine-resistant L1210 cells after 48 hrs by XTT assay; assay type: functional, cell-based; details: L1210, 48 h; method in brief: as §1
P388 = experiment: Antiproliferative activity against mouse adriamycin-resistant P388 cells after 48 hrs by XTT assay; assay type: functional, cell-based; details: P388, 48 h; method in brief: as §1
[24] = Cell cycle arrest in KB/HeLa cells assessed as accumulation at G2M phase at 3.16 nM after 24 hrs by flow cytometric analysis; assay type: functional, cell-based; details: Homo sapiens

SMILES | IC50 [1] | IC50 (RKO) | EC50 [2] | Activity [3] | Activity [5] | Activity [6] | Activity [7] | Activity [8] | Activity [9] | Activity [11] | Activity [12] | Activity [13] | Activity [14] | Activity [15] | Activity [17] | Activity [18] | Activity [19] | Activity [20] | Activity [21] | IC50 (K562) | also measured
COc1cc2c(c(OC)c1OC)-c1ccc(OC)c(=O)cc1[C@@H](NC(C)=O)CC2 [COLCHICINE] | 30 nM | > 14000 nM | 14 nM | 25.1% | 25.4% | 35.7% | 11.9% | 5.1% | 5.2% | 10% | 32.1% | 87.6% | 94.7% | 94.5% | 64.7% | 64.3% | 32.2% | 0.5% | 0.3% |  | Activity [4]: 26.6%; Activity [10]: 10.1%; Activity [16]: 63.3%; Activity [22]: 0.3%
COc1cccc(S(=O)(=O)Oc2c3ccccc3cc3sccc23)c1 |  |  |  |  |  |  |  |  |  |  |  |  |  |  |  |  |  |  |  | 250 nM | IC50 (Tubulin): 290 nM
COc1cc([N+](=O)[O-])ccc1S(=O)(=O)Oc1c2ccccc2cc2sccc12 |  |  |  |  |  |  |  |  |  |  |  |  |  |  |  |  |  |  |  | 1400 nM | 
CC(=O)O[C@H]1C(=O)[C@@]2(C)[C@H]([C@H](OC(=O)c3ccccc3)[C@]3(O)C[C@H](OC(=O)[C@H](O)[C@@H](NC(=O)c4ccccc4)c4ccccc4)C(C)=C1C3(C)C)[C@]1(OC(C)=O)CO[C@@H]1C[C@@H]2O [PACLITAXEL] | 10 nM | > 3000 nM | 49 nM | 27% | 26.7% | 26.6% | 49.9% | 11% | 8.9% | 10.1% | 8.5% | 19% | 87.8% | 90.8% | 63.2% | 63.6% | 64.8% | 31.1% | 1.2% |  | IC50 [23]: 400 nM; IC50 (L1210): > 5000 nM; IC50 (P388): > 5000 nM; Activity [24]: 9.4%; Activity [22]: 0.3%
Cc1ccc(S(=O)(=O)Oc2c3ccccc3cc3sccc23)cc1 |  |  |  |  |  |  |  |  |  |  |  |  |  |  |  |  |  |  |  | 440 nM | IC50 (Tubulin): 1050 nM
COc1cc(N)ccc1S(=O)(=O)Oc1c2ccccc2cc2sccc12 |  |  |  |  |  |  |  |  |  |  |  |  |  |  |  |  |  |  |  | 280 nM | 
